ChEMBL document CHEMBL1129970, “Biologically active conformer of the effector region of human C5a and modulatory effects of N-terminal receptor binding determinants on activity” (J Med Chem, 1997)

What was measured:
Homo sapiens [1] = species on record: Homo sapiens; assay: Effective concentration to induce smooth muscle contraction in human fetal artery; format: functional; conditions: Muscle tissue
Procedure, shortened: (§1)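 Human fetal artery smooth muscle contraction; full dose–response curves for recombinant human C5a or each peptide in the same tissue preparation. EC50 is the concentration giving 50% of the maximal response, read relative to the C5a maximum. pD2 = −log EC50 (M), averaged per peptide ± SE. Log potency ratio pD2(C5a) − pD2(peptide) is computed within each experiment. Relative potency = antilog(−Δ) × 100.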

Homo sapiens [2] = species on record: Homo sapiens; assay: Effective concentration to stimulate beta-glucuronidase release from human polymorphonuclear cells (PMN) (n=4); format: functional
Procedure, shortened: (§2)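 Human PMNs pretreated with cytochalasin B (5 μg/mL, 10 min, 37 °C), then 10⁶ cells stimulated for 60 min at 37 °C. β-Glucuronidase in the supernatant is assayed with 0.01 M p-nitrophenyl β-D-glucuronide (0.1 M acetate, pH 4, 18 h) in triplicate. Reaction stopped with glycine pH 10 and read at 415 nm. pD2 is taken from dose–response curves against the C5a EC50. Efficacy is given relative to C5a maximum (100%).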

Homo sapiens [3] = species on record: Homo sapiens; assay: Log potency ratio [pD2(C5a)-pD2(peptide)] was determined in human polymorphonuclear cells (PMN) (n=5); format: functional; procedure, shortened: as §2
[4] = Selectivity of peptide was determined from antilog[pD2(fetal artery)-pD2 (PMN enzyme release)] (n=11); format: functional
Procedure, shortened: (§3)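 Selectivity = antilog[pD2(fetal artery) − pD2(PMN β-glucuronidase release)]. pD2 values come from full dose–response curves in each assay, each generated alongside C5a.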

Homo sapiens [5] = species on record: Homo sapiens; assay: Tested for the ability to stimulate beta-glucuronidase release from human polymorphonuclear cells (PMN) (n=5); format: functional; procedure, shortened: as §2
Homo sapiens [6] = species on record: Homo sapiens; assay: Spasmogenic activity was measured by the ability to induce smooth muscle contraction in human fetal artery; format: functional, Muscle tissue; procedure, shortened: as §1
Homo sapiens [7] = species on record: Homo sapiens; assay: Relative potency of peptide to stimulate beta-glucuronidase release from human polymorphonuclear cells (PMN) (n=5); format: functional; procedure, shortened: as §2
Homo sapiens [8] = species on record: Homo sapiens; assay: Maximum efficacy relative to C5a (100%) for human polymorphonuclear cells (PMN) was determined (n=5); format: functional; procedure, shortened: as §2
Homo sapiens [9] = species on record: Homo sapiens; assay: Log potency ratio [pD2(C5a)-pD2(peptide)] was determined in human fetal artery; format: functional; procedure, shortened: as §1
Homo sapiens [10] = species on record: Homo sapiens; assay: Relative potency of peptide for human fetal artery was determined; format: functional; procedure, shortened: as §1
Homo sapiens [11] = species on record: Homo sapiens; assay: Tested for inhibition of binding of [125I]C5a to intact human polymorphonuclear cells (PMN) (n=3); format: functional
Procedure, shortened: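 Competition binding on freshly isolated intact human PMNs (0.25 × 10⁶) with 20 pM [¹²⁵I]C5a plus unlabeled C5a or peptide. Buffer is 50 mM HEPES, 1 mM CaCl₂, 5 mM MgCl₂, 0.5% BSA. Incubation 60 min at 4 °C, then filtration, ice-cold washes and gamma counting, triplicates. Nonspecific binding defined with 1 mM peptide or 100 nM C5a. Relative affinity = antilog[−(log IC50 C5a − log IC50 peptide)] × 100. The potency/binding ratio is EC50 divided by the binding IC50.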

Homo sapiens [12] = species on record: Homo sapiens; assay: Maximum efficacy relative to C5a (100%) for human polymorphonuclear cells (PMN) was determined (n=4); format: functional; procedure, shortened: as §2
[13] = Selectivity of peptide was determined from antilog[pD2(fetal artery)-pD2 (PMN enzyme release)] (n=10); format: functional; procedure, shortened: as §3
Homo sapiens [14] = species on record: Homo sapiens; assay: Relative potency of peptide to stimulate beta-glucuronidase release from human polymorphonuclear cells (PMN) (n=4); format: functional; procedure, shortened: as §2
Homo sapiens [15] = species on record: Homo sapiens; assay: Tested for the ability to stimulate beta-glucuronidase release from human polymorphonuclear cells (PMN) (n=4); format: functional; procedure, shortened: as §2
Homo sapiens [16] = species on record: Homo sapiens; assay: Log potency ratio [pD2(C5a)-pD2(peptide)] was determined in human polymorphonuclear cells (PMN) (n=4); format: functional; procedure, shortened: as §2
[17] = Selectivity of peptide was determined from antilog[pD2(fetal artery)-pD2 (PMN enzyme release)] (n=12); format: functional; procedure, shortened: as §3
Homo sapiens [18] = species on record: Homo sapiens; assay: Effective concentration to stimulate beta-glucuronidase release from human polymorphonuclear cells (PMN) (n=5); format: functional; procedure, shortened: as §2

Row | EC50 (Homo sapiens [1]) | EC50 (Homo sapiens [2]) | Structure (SMILES) | pD2 (Homo sapiens [6]) | Mean log concentration ratio (Homo sapiens [9]) | Potency (Homo sapiens [10]) | C5a max (Homo sapiens [12]) | Potency (Homo sapiens [14]) | pD2 (Homo sapiens [15]) | Mean log concentration ratio (Homo sapiens [16]) | further results
1 | 100 nM | 9300 nM | CSCC[C@H](NC(=O)[C@@H]1CCCN1C(=O)[C@H](CCCCN)NC(=O)[C@H](Cc1ccccc1)NC(=O)[C@H](CO)NC(=O)[C@H](Cc1ccc(O)cc1)NC(C)=O)C(=O)N1CCC[C@H]1C(=O)N[C@@H](CC(C)C)C(=O)N[C@H](C)C(=O)N[C@@H](CCCN=C(N)N)C(=O)O |  |  |  |  |  |  |  | 
2 | 100 nM | 4900 nM | CSCC[C@H](NC(=O)[C@@H]1CCCN1C(=O)[C@H](CCCCN)NC(=O)[C@H](Cc1ccccc1)NC(=O)[C@H](CO)NC(=O)[C@H](Cc1ccc(O)cc1)NC(=O)CCCCCNC(=O)[C@H](CCCCN)NC(=O)CNC(=O)[C@@H](N)CCCCN)C(=O)N1CCC[C@H]1C(=O)N[C@@H](CC(C)C)C(=O)N[C@H](C)C(=O)N[C@@H](CCCN=C(N)N)C(=O)O [listing 1 of 2 here] |  |  |  |  |  |  |  | 
3 | 70 nM | 3100 nM | CSCC[C@H](NC(=O)[C@@H]1CCCN1C(=O)[C@H](CCCCN)NC(=O)[C@H](Cc1ccccc1)NC(=O)[C@H](CO)NC(=O)[C@H](Cc1ccc(O)cc1)NC(=O)CCCCCN)C(=O)N1CCC[C@H]1C(=O)N[C@@H](CC(C)C)C(=O)N[C@H](C)C(=O)N[C@@H](CCCN=C(N)N)C(=O)O |  |  |  |  |  |  |  | IC50 (Homo sapiens [11]): 5500 nM
4 | 100 nM | 6700 nM | CSCC[C@H](NC(=O)[C@@H]1CCCN1C(=O)[C@H](CCCCN)NC(=O)[C@H](Cc1ccccc1)NC(=O)[C@H](CO)NC(=O)[C@H](Cc1ccc(O)cc1)NC(=O)CCCCCNC(=O)[C@H](CCCCN)NC(=O)CNC(=O)[C@H](CCCCN)NC(=O)CNC(=O)[C@@H](N)CCCCN)C(=O)N1CCC[C@H]1C(=O)N[C@@H](CC(C)C)C(=O)N[C@H](C)C(=O)N[C@@H](CCCN=C(N)N)C(=O)O [listing 1 of 2 here] |  |  |  |  |  |  |  | 
5 | 200 nM | 3900 nM | CSCC[C@H](NC(=O)[C@@H]1CCCN1C(=O)[C@H](CCCCN)NC(=O)[C@H](Cc1ccccc1)NC(=O)[C@H](CO)NC(=O)[C@H](Cc1ccc(O)cc1)NC(=O)[C@H](CCCCN)NC(=O)CNC(=O)[C@H](CCCCN)NC(=O)CNC(=O)[C@@H](N)CCCCN)C(=O)N1CCC[C@H]1C(=O)N[C@@H](CC(C)C)C(=O)N[C@H](C)C(=O)N[C@@H](CCCN=C(N)N)C(=O)O [listing 2 of 2 here] |  |  |  |  |  |  |  | 
6 | 100 nM |  | CSCC[C@H](NC(=O)[C@@H]1CCCN1C(=O)[C@H](CCCCN)NC(=O)[C@H](Cc1ccccc1)NC(=O)[C@H](CO)NC(=O)[C@H](Cc1ccc(O)cc1)NC(=O)CCCCCNC(=O)[C@H](Cc1c[nH]c2ccccc12)NC(=O)[C@@H](N)CCCCN)C(=O)N1CCC[C@H]1C(=O)N[C@@H](CC(C)C)C(=O)N[C@H](C)C(=O)N[C@@H](CCCN=C(N)N)C(=O)O [listing 2 of 2 here] |  |  |  |  |  |  |  | EC50 (Homo sapiens [18]): 2500 nM
7 | 200 nM | 7200 nM | CSCC[C@H](NC(=O)[C@@H]1CCCN1C(=O)[C@H](CCCCN)NC(=O)[C@H](Cc1ccccc1)NC(=O)[C@H](CO)NC(=O)[C@H](Cc1ccc(O)cc1)NC(=O)CCCCCNC(=O)[C@H](Cc1c[nH]c2ccccc12)NC(=O)[C@@H](N)CC(=O)O)C(=O)N1CCC[C@H]1C(=O)N[C@@H](CC(C)C)C(=O)N[C@H](C)C(=O)N[C@@H](CCCN=C(N)N)C(=O)O |  |  |  |  |  |  |  | 

More lines, now with the values behind:

Row | Structure (SMILES) | EC50 (Homo sapiens [1]) | EC50 (Homo sapiens [2]) | pD2 (Homo sapiens [6]) | Mean log concentration ratio (Homo sapiens [9]) | Potency (Homo sapiens [10]) | C5a max (Homo sapiens [12]) | Potency (Homo sapiens [14]) | pD2 (Homo sapiens [15]) | Mean log concentration ratio (Homo sapiens [16]) | further results
8 | CSCC[C@H](NC(=O)[C@@H]1CCCN1C(=O)[C@H](CCCCN)NC(=O)[C@H](Cc1ccccc1)NC(=O)[C@H](CO)NC(=O)[C@H](Cc1ccc(O)cc1)NC(=O)CNC(=O)CNC(=O)CNC(=O)[C@H](CCCCN)NC(=O)CNC(=O)[C@H](CCCCN)NC(=O)CNC(=O)[C@@H](N)CCCCN)C(=O)N1CCC[C@H]1C(=O)N[C@@H](CC(C)C)C(=O)N[C@H](C)C(=O)N[C@@H](CCCN=C(N)N)C(=O)O [listing 1 of 2 here] | 70 nM | 2000 nM |  |  |  |  |  |  |  | 
9 | CSCC[C@H](NC(=O)[C@@H]1CCCN1C(=O)[C@H](CCCCN)NC(=O)[C@H](Cc1ccccc1)NC(=O)[C@H](CO)NC(=O)[C@H](Cc1ccc(O)cc1)NC(=O)CCCCCNC(=O)[C@H](Cc1c[nH]c2ccccc12)NC(=O)[C@@H](N)CCCCN)C(=O)N1CCC[C@H]1C(=O)N[C@@H](CC(C)C)C(=O)N[C@H](C)C(=O)N[C@@H](CCCN=C(N)N)C(=O)O [listing 1 of 2 here] |  |  | 7.11 | 0.86 | 14% |  |  |  |  | Mean log concentration ratio (Homo sapiens [3]): 1.72; Selectivity [4]: 32; pD2 (Homo sapiens [5]): 5.6; Potency (Homo sapiens [7]): 1.9%; C5a max (Homo sapiens [8]): 134%
10 | CSCC[C@H](NC(=O)[C@@H]1CCCN1C(=O)[C@H](CCCCN)NC(=O)[C@H](Cc1ccccc1)NC(=O)[C@H](CO)NC(=O)[C@H](Cc1ccc(O)cc1)NC(=O)[C@H](CCCCN)NC(=O)CNC(=O)[C@H](CCCCN)NC(=O)CNC(=O)[C@@H](N)CCCCN)C(=O)N1CCC[C@H]1C(=O)N[C@@H](CC(C)C)C(=O)N[C@H](C)C(=O)N[C@@H](CCCN=C(N)N)C(=O)O [listing 1 of 2 here] |  |  | 6.81 | 1.2 | 6.2% | 198% | 0.9% | 5.4 | 2.05 | Selectivity [13]: 26
11 | CSCC[C@H](NC(=O)[C@@H]1CCCN1C(=O)[C@H](CCCCN)NC(=O)[C@H](Cc1ccccc1)NC(=O)[C@H](CO)NC(=O)[C@H](Cc1ccc(O)cc1)NC(=O)CNC(=O)CNC(=O)CNC(=O)[C@H](CCCCN)NC(=O)CNC(=O)[C@H](CCCCN)NC(=O)CNC(=O)[C@@H](N)CCCCN)C(=O)N1CCC[C@H]1C(=O)N[C@@H](CC(C)C)C(=O)N[C@H](C)C(=O)N[C@@H](CCCN=C(N)N)C(=O)O [listing 2 of 2 here] |  |  | 7.14 | 0.83 | 15% | 177% | 1.8% | 5.71 | 1.74 | Selectivity [4]: 27
12 | CSCC[C@H](NC(=O)[C@@H]1CCCN1C(=O)[C@H](CCCCN)NC(=O)[C@H](Cc1ccccc1)NC(=O)[C@H](CO)NC(=O)[C@H](Cc1ccc(O)cc1)NC(=O)CCCCCNC(=O)[C@H](CCCCN)NC(=O)CNC(=O)[C@H](CCCCN)NC(=O)CNC(=O)[C@@H](N)CCCCN)C(=O)N1CCC[C@H]1C(=O)N[C@@H](CC(C)C)C(=O)N[C@H](C)C(=O)N[C@@H](CCCN=C(N)N)C(=O)O [listing 2 of 2 here] |  |  | 6.98 | 0.99 | 10% | 173% | 0.6% | 5.18 | 2.2 | Selectivity [17]: 63
13 | CSCC[C@H](NC(=O)[C@@H]1CCCN1C(=O)[C@H](CCCCN)NC(=O)[C@H](Cc1ccccc1)NC(=O)[C@H](CO)NC(=O)[C@H](Cc1ccc(O)cc1)NC(=O)CCCCCNC(=O)[C@H](CCCCN)NC(=O)CNC(=O)[C@@H](N)CCCCN)C(=O)N1CCC[C@H]1C(=O)N[C@@H](CC(C)C)C(=O)N[C@H](C)C(=O)N[C@@H](CCCN=C(N)N)C(=O)O [listing 2 of 2 here] |  |  | 6.98 | 0.97 | 11% | 156% | 1% | 5.31 | 1.99 | Selectivity [13]: 47
